Experimental data from different studies.
Protocols differ between the studies behind these lines.
RPS6KA1 N-terminal kinase domain: Ribosomal protein S6 kinase alpha-1, N-terminal kinase domain (RPS6KA1, Homo sapiens, UniProt Q15418)
RPS6KA1: Ribosomal protein S6 kinase alpha-1 (RPS6KA1, Homo sapiens, UniProt Q15418)
RPS6KA1 C-terminal kinase domain: Ribosomal protein S6 kinase alpha-1, C-terminal kinase domain (RPS6KA1, Homo sapiens, UniProt Q15418)

SMILES	target	observed	mode	method	concentration	endpoint	value
Nc1ncnc2occ(-c3ccc(NC(=O)Nc4cc(C(F)(F)F)ccc4F)cc3)c12	RPS6KA1 N-terminal kinase domain	cell-free assay	inhibitor		20 µM	remaining signal	2%
CC(C)c1ccc(NC(=O)c2cccs2)c(-c2nc3ccccc3[nH]c2=O)c1	RPS6KA1	enzyme activity	inhibitor		1 µM	activity vs control	96%
COc1cc2c(Nc3ccc(Br)cc3F)ncnc2cc1OCC1CCN(C)CC1	RPS6KA1	cell-free assay			0.5 µM	remaining signal	102%
CNC(=O)c1cc(Oc2ccc(NC(=O)Nc3ccc(Cl)c(C(F)(F)F)c3)cc2)ccn1	RPS6KA1	enzyme activity	inhibitor		0.3 µM	inhibition	5%
Cc1c[nH]c2nccc(Oc3c(F)cc(Nc4cc(Cl)nc(N)n4)cc3F)c12	RPS6KA1 N-terminal kinase domain	cell-free assay		competition with immobilised ligand	0.1 µM	remaining binding	91%
N#CCCc1ccc2c(c1)-c1[nH]c3ccc([N+](=O)[O-])cc3c1CC(=O)N2	RPS6KA1	cell-free assay			0.5 µM	remaining signal	59.9%
CC(C)(O)[C@H]1CC[C@H](Nc2ccc3ncc(-c4cccc(C(F)(F)F)c4)n3n2)CC1	RPS6KA1	enzyme activity	inhibitor		1 µM	remaining activity	72%
O=C1Nc2ccc(Cl)cc2C1=Cc1cc(Cl)c(O)c(Cl)c1	RPS6KA1	cell-free assay			0.5 µM	remaining signal	48.4%
CCOc1cc(-c2nncn2C)ccc1Nc1ncc2cc(C)nc(NCC(C)(C)C)c2n1	RPS6KA1	enzyme activity	inhibitor	FRET	1 µM	inhibition	< 15%
c1ccc(CNc2nc(N3CCOc4ccccc43)nc3c2CCCC3)cc1	RPS6KA1 C-terminal kinase domain	target engagement in cells	inhibitor	chemoproteomics	20 mM	inhibition	-6.9%
COc1cc(Nc2cnc(C#N)c(O[C@H](C)CN(C)C)n2)ncc1-c1cnn(C)c1	RPS6KA1	enzyme activity	inhibitor	radiometric	10 µM	remaining activity	14%
FC(F)c1nc2ccccc2n1-c1nc(N2CCOCC2)nc(N2CCOCC2)n1	RPS6KA1	enzyme activity	inhibitor		10 µM	remaining activity	95%
COc1ccc2cc(OCC3(C(=O)O)CN(C(=O)c4ccc(F)cc4)C3)ccc2c1	RPS6KA1 C-terminal kinase domain	cell-free assay		competition with immobilised ligand	1 µM	remaining binding	100%
COc1cc2ncnc(Nc3ccc(Oc4ccccc4)c(C)c3C)c2cc1OC	RPS6KA1	enzyme activity	inhibitor		1 µM	inhibition	-2%
CC(=O)c1c(NS(C)(=O)=O)c2cc(-c3ccc(Cl)cc3)c(-c3ccc(Cl)cc3Cl)nc2n(C)c1=O	RPS6KA1 N-terminal kinase domain	cell-free assay		competition with immobilised ligand	1 µM	remaining binding	93%
Nc1nc(Nc2ccc(S(N)(=O)=O)cc2)nn1C(=O)c1c(F)cccc1F	RPS6KA1	cell-free assay			0.5 µM	remaining signal	42.1%
CCCOc1ccc(OC)c(F)c1C(=O)c1ccc(C(=O)N[C@@H]2CNC[C@H]2NC(=O)c2ccc3[nH]ncc3c2)cc1	RPS6KA1	enzyme activity	inhibitor		10 µM	remaining activity	29%
C=CC(=O)Nc1cc(Nc2nccc(Nc3cc(Cl)c(F)cc3C(C)(C)O)n2)c(OC)cc1N1CC[C@@H](N(C)C)C1	RPS6KA1	enzyme activity	inhibitor		1 µM	inhibition	9%

SMILES	target	observed	mode	method	concentration	endpoint	value
Nc1nc(Nc2ccccc2)sc1C(=O)c1c(F)cccc1F	RPS6KA1	enzyme activity	inhibitor		10 µM	remaining activity	29%
O=C1NC(c2ccccn2)Sc2ccccc21 (stereo not drawn)	RPS6KA1 C-terminal kinase domain	cell-free assay		competition with immobilised ligand	1 µM	remaining binding	100%
COc1cc(/C=C/C(=O)CC(=O)/C=C/c2ccc(O)c(OC)c2)ccc1O	RPS6KA1	enzyme activity	inhibitor		1 µM	activity vs control	53%
Cc1ccc(Nc2nccc(N(C)c3ccc4c(C)n(C)nc4c3)n2)cc1S(N)(=O)=O	RPS6KA1	enzyme activity	inhibitor		0.5 µM	remaining activity	92.8%
CCC(=O)N[C@@H]1CC[C@H](C(=O)N(C)c2ccc(-c3nc4ccccc4o3)cc2)C1	RPS6KA1 N-terminal kinase domain	cell-free assay		competition with immobilised ligand	1 µM	remaining binding	100%
Nc1nc(NC2CCCCC2)sc1C(=O)c1ccccc1	RPS6KA1	enzyme activity	inhibitor		10 µM	remaining activity	67%
CNc1cccc2cc(C(=O)Nc3ccc(C(=O)O)cc3)c(=O)[nH]c12	RPS6KA1	enzyme activity	inhibitor		10 µM	inhibition	16%
O=C(Nc1cnn(-c2csc(C(=O)NC3COC3)c2)c1)Nc1ccccc1Cl	RPS6KA1	enzyme activity	inhibitor		5 µM	remaining activity	92.4%
CCOCCn1cc(C(=O)Nc2ccc(-n3nc(-c4cccnc4)cc3C(F)(F)F)cn2)ccc1=O	RPS6KA1 N-terminal kinase domain	cell-free assay		competition with immobilised ligand	1 µM	remaining binding	99%
Cc1cc(NC(=O)c2cccc3cc(-c4cccc5[nH]nc(N)c45)ccc23)ccc1F	RPS6KA1	enzyme activity	inhibitor		0.1 µM	activity vs control	115%
Cn1cncc1C1=CN(c2ncnc3[nH]cnc23)CCS1	RPS6KA1	enzyme activity	inhibitor	radiometric	50 nM	inhibition	13%
Cc1cnc(NC2CCOCC2)nc1-n1cnc(C(=O)NC(CN)c2cc(F)cc(Cl)c2)c1 (stereo not drawn)	RPS6KA1	enzyme activity	inhibitor	radiometric	1 µM	remaining activity	44%
CC(C)(C)c1nc(-c2cccc(NS(=O)(=O)c3c(F)cccc3F)c2F)c(-c2ccnc(N)n2)s1	RPS6KA1	enzyme activity	inhibitor	radiometric	1 µM	remaining activity	90%
COc1cc2c(N3CCN(C(=O)Nc4ccc(OC(C)C)cc4)CC3)ncnc2cc1OCCCN1CCCCC1	RPS6KA1	cell-free assay			0.5 µM	remaining signal	94.8%
O=C(NC[C@@H]1[C@H]2CN(C(=O)OCc3cc(C(F)(F)F)cc(C(F)(F)F)c3)C[C@@H]12)c1ccc2[nH]nnc2c1	RPS6KA1 N-terminal kinase domain	cell-free assay		competition with immobilised ligand	1 µM	remaining binding	94%
CC/C(=N\NC(=O)NCc1cccc(O)c1)c1ccc(O)c(C)c1O	RPS6KA1	enzyme activity	inhibitor		0.1 µM	inhibition	72.1%
CCC(=N\O)/C(C)=C/c1ccc(F)cc1	RPS6KA1 C-terminal kinase domain	cell-free assay		competition with immobilised ligand	1 µM	remaining binding	100%
O=C(Nc1cnn(-c2csc(C(=O)NC3COC3)c2)c1)Nc1c(F)cccc1Cl	RPS6KA1	enzyme activity	inhibitor		5 µM	remaining activity	96.3%
